Measurements taken from article PMC3904496 (Cancer chemotherapy and pharmacology, 2012).
Read-outs that look alike come from different tables or passages of the source.

Experiments:
[1] = Steady-state plasma pharmacokinetics, phase I trial; type: in vivo, human; conditions: for Mean peak plasma level: steady state; for AUC: po
Outline: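 Liposarcoma patients took oral test compound twice daily with food. On day 8 of cycle 1, EDTA blood was drawn predose and 0.5–8 h post-dose, iced, spun within 1 h and stored as plasma at ≤ –20 °C. Parent and active metabolite were extracted by protein precipitation/organic extraction (reserpine internal standard) and quantified by LC–MS/MS in positive-ion MRM. Non-compartmental Cmax/Tmax; linear/log trapezoidal AUC.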

liposarcoma [2] = conditions: cited from earlier work
HIV = conditions: cited from earlier work
liposarcoma [3] = assay: Tumor response by RECIST in subjects with liposarcoma; type: in vivo, human
liposarcoma [4] = conditions: cited from earlier work; remark: listed apart in the source
SREBP-1 = conditions: in the absence of increased gene expression; cited from earlier work
liposarcoma xenograft = conditions: murine liposarcoma xenograft; cited from earlier work
[5] = RECIST, 20 subjects, all dose levels

In the case of `Cc1c(O)cccc1C(=O)N[C@@H](CSc1ccccc1)[C@H](O)CN1C[C@H]2CCCC[C@H]2C[C@H]1C(=O)NC(C)(C)CO` [M8], the “time to peak plasma concentration” value ([1]; 3,000 mg nelfinavir twice daily) is listed as 4 to 6 h, the “time to peak plasma concentration” value ([1]; 4,250 mg nelfinavir twice daily) is listed as 2 h and the “anticancer activity relative to parent molecule” value (liposarcoma [2]) is listed as “comparable to its parent molecule”. The “activity in suppressing HIV replication relative to parent drug” value (HIV) was “as pharmacologically active as the parent drug”.

With `Cc1c(O)cccc1C(=O)N[C@@H](CSc1ccccc1)[C@H](O)CN1C[C@H]2CCCC[C@H]2C[C@H]1C(=O)NC(C)(C)C` [nelfinavir] the “Mean peak plasma level” value ([1]; Level 4, 3,000 mg twice daily oral, six subjects) was 7.3 mg/L, the “Mean peak plasma level” value ([1]; Level 5, 4,250 mg twice daily oral, three subjects) was 6.3 mg/L and the Tmax ([1]; human, plasma, oral, 4250 mg twice daily) was 2 h. The AUC ([1]; human, plasma, 3000 mg twice daily) was 60900 ng·h/mL, the AUC ([1]; human, plasma, 4250 mg twice daily) was 37700 ng·h/mL and the “subjects with CT partial response (PR)” value (liposarcoma [3]; [5]) was 1. The “subjects with progressive disease at initial evaluation” value (liposarcoma [3]; [5]) was 13, the “subjects with reduction in tumor size, but less than a PR” value (liposarcoma [3]; [5]) was 1 and the “clinical benefit (complete response, PR, plus SD)” value (liposarcoma [3]; of 20 subjects) was 30%. The “subjects with clinical benefit (complete response, PR, plus SD)” value (liposarcoma [3]; of 20 subjects) was 6, the “Acute toxicity count: Blood/bone marrow, Hemoglobin” value (Course 1, Grade 1) was 3 and the “Acute toxicity count: Blood/bone marrow, Leukocytes (total WBC)” value (Course 1, Grade 1) was 2. The “Acute toxicity count: Blood/bone marrow, Other” value (Course 1, Grade 1) was 1, the “Acute toxicity count: Blood/bone marrow, Platelets” value (Course 1, Grade 1) was 1 and the “Acute toxicity count: Cardiac arrhythmia ventricular arrhythmia” value (Course 1, Grade 1) was 1. For the same compound, the “Acute toxicity count: Laboratory, Bicarbonate, serum-low” value (Course 1, Grade 1) was 1, the “Acute toxicity count: Laboratory, Cholesterol, serum-high” value (Course 1, Grade 1) was 2 and the “Acute toxicity count: Laboratory, Glucose, serum-high” value (Course 1, Grade 1) was 1. For the same compound, the “Acute toxicity count: Laboratory, Potassium, serum-low” value (Course 1, Grade 1) was 2, the “Acute toxicity count: Laboratory, Triglyceride, serum-high” value (Course 1, Grade 1) was 2 and the “Acute toxicity count: Blood/bone marrow, Hemoglobin” value (Course 1, Grade 2) was 1. The “Acute toxicity count: Blood/bone marrow, Lymphopenia” value (Course 1, Grade 2) was 1, the “Acute toxicity count: Laboratory, Glucose, serum-high” value (Course 1, Grade 2) was 1 and the “Acute toxicity count: Laboratory, Lipase” value (Course 1, Grade 3) was 1. For the same compound, the “Acute toxicity count: Blood/bone marrow, Hemoglobin” value (Subsequent courses, Grade 1) was 2, the “Acute toxicity count: Blood/bone marrow, Lymphopenia” value (Subsequent courses, Grade 1) was 1 and the “Acute toxicity count: Blood/bone marrow, Platelets” value (Subsequent courses, Grade 1) was 1. The “Acute toxicity count: Blood/bone marrow, Hemoglobin” value (Subsequent courses, Grade 2) was 2, the “Acute toxicity count: Blood/bone marrow, Neutrophils” value (Subsequent courses, Grade 2) was 1 and the “Acute toxicity count: Blood/bone marrow, Leukocytes (total WBC)” value (human, in vivo) was 1. The “Acute toxicity count: Constitutional, Fatigue” value (human, in vivo) was 1, the “Acute toxicity count: Constitutional, Weight loss” value (human, in vivo) was 1 and the “Acute toxicity count: Dermatology/skin, Other” value (human, in vivo) was 1. For the same compound, the “Acute toxicity count: Dermatology/skin, Rash/desquamation” value (human, in vivo) was 1, the “Acute toxicity count: Gastrointestinal, Anorexia” value (human, in vivo) was 1 and the “Acute toxicity count: Gastrointestinal, Diarrhea” value (human, in vivo) was 7. The “Acute toxicity count: Gastrointestinal, Nausea” value (human, in vivo) was 1, the “Acute toxicity count: Gastrointestinal, Vomiting” value (human, in vivo) was 1 and the “Acute toxicity count: Laboratory, ALT, SGPT” value (human, in vivo) was 1. The “Acute toxicity count: Laboratory, AST, SGOT” value (human, in vivo) was 1, the “Acute toxicity count: Laboratory, Alkaline phosphatase” value (human, in vivo) was 2 and the “Acute toxicity count: Laboratory, Glucose, serum-high” value (human, in vivo) was 3. For the same compound, the “Acute toxicity count: Laboratory, Potassium, serum-low” value (human, in vivo) was 1, the “Acute toxicity count: Laboratory, Triglyceride, serum-high” value (human, in vivo) was 2 and the “Acute toxicity count: Neurology dizziness” value (human, in vivo) was 1. For the same compound, the “Acute toxicity count: Pain” value (human, in vivo) was 2, the “Acute toxicity count: Pulmonary dyspnea” value (human, in vivo) was 1 and the “Acute toxicity count: Pulmonary, Hypoxia” value (human, in vivo) was 1. For the same compound, the “Acute toxicity count: Pulmonary, Other” value (human, in vivo) was 1, the “Acute toxicity count: Constitutional, Fatigue” value (human, in vivo, 28 days) was 1 and the “Acute toxicity count: Dermatology/skin, Other” value (human, in vivo, 28 days) was 1. For the same compound, the “Acute toxicity count: Dermatology/skin, Rash/desquamation” value (human, in vivo, 28 days) was 1, the “Acute toxicity count: Gastrointestinal, Diarrhea” value (human, in vivo, 28 days) was 2 and the “Acute toxicity count: Gastrointestinal, Nausea” value (human, in vivo, 28 days) was 2. The “Acute toxicity count: Gastrointestinal, Vomiting” value (human, in vivo, 28 days) was 1, the “Acute toxicity count: Hemorrhage/bleeding” value (human, in vivo, 28 days) was 1 and the “Acute toxicity count: Hepatobiliary/pancreatitis” value (human, in vivo, 28 days) was 1. The “Acute toxicity count: Laboratory, ALT, SGPT” value (human, in vivo, 28 days) was 3, the “Acute toxicity count: Laboratory, AST, SGOT” value (human, in vivo, 28 days) was 3 and the “Acute toxicity count: Laboratory, Album, serum-low” value (human, in vivo, 28 days) was 1. For the same compound, the “Acute toxicity count: Lymphatics/limb edema” value (human, in vivo, 28 days) was 1, the MTD (up to dose Level 5 (4,250 mg twice daily)) was “not reached” and the “range where anticancer activity was demonstrated in vitro” value (liposarcoma [2]) was 5 to 10 µM. For the same compound, the “potency rank among HIV PIs in clonogenic assays” value (liposarcoma [4]) was “most potent HIV PI identified”, the “precursor SREBP-1 protein expression” value (SREBP-1) was “dose-dependent increase” and the “effect on tumor growth” value (liposarcoma xenograft) was “inhibition of tumor growth”.
